Measurements reported in ChEMBL document CHEMBL5058577, “EUbOPEN Chemogenomics Library 2 (Multiplex)” (2022).
“And” between values parts separate entries of the source, which are not always exact repeats. Identical values can stand only once.

Test system: Fibroblast
Assay: Multiplex assay against human fibroblast
Type: toxicity, cell-based
In short: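 Per cents of healthy-nucleus cells form the tubulin, mitochondrial-mass and membrane-permeability phenotype values. Live cells were stained at seeding with Hoechst33342, BioTracker Green Microtubule Cytoskeleton Dye, MitoTracker Red and Annexin V Alexa Fluor 680. After compound addition they were imaged on a CQ1 microscope at 37°C and 5% CO2, and CellPathfinder machine-learning gating split them into Hoechst high-intensity objects or normal cells, normal cells into healthy, pyknosed or fragmented nuclei, and pyknosed cells into mitotic or apoptotic.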

[1] = 12 h, 10 µM, compound concentration 10 uM, replicate 1
[2] = 12 h, 10 µM, compound concentration 10 uM, replicate 2
[3] = 24 h, 10 µM, compound concentration 10 uM, replicate 1
[4] = 24 h, 10 µM, compound concentration 10 uM, replicate 2
[5] = 48 h, 10 µM, compound concentration 10 uM, replicate 1
[6] = 48 h, 10 µM, compound concentration 10 uM, replicate 2
[7] = 12 h, 1 µM, compound concentration 1 uM, replicate 1
[8] = 12 h, 1 µM, compound concentration 1 uM, replicate 2
[9] = 24 h, 1 µM, compound concentration 1 uM, replicate 1
[10] = 24 h, 1 µM, compound concentration 1 uM, replicate 2
[11] = 48 h, 1 µM, compound concentration 1 uM, replicate 1
[12] = 48 h, 1 µM, compound concentration 1 uM, replicate 2

Which results are given for `CC(=O)O[C@H]1C(=O)[C@@]2(C)[C@H]([C@H](OC(=O)c3ccccc3)[C@]3(O)C[C@H](OC(=O)[C@H](O)[C@@H](NC(=O)c4ccccc4)c4ccccc4)C(C)=C1C3(C)C)[C@]1(OC(C)=O)CO[C@@H]1C[C@@H]2O` [PACLITAXEL]?
Population Apoptotic (%) [1]: 65% and 41%; Population Fragmented Nuclei (%) [1]: 19% and 23%; Population Healthy Nuclei (%) [1]: 63% and 56%; Population Hoechst High Intensity Objects (%) [1]: 5% and 3%; Population Membrane Permeable-Phenotype (%) [1]: 0% and 1%; Population Mitochondria Different-Phenotype (%) [1]: 10% and 9%; Population Mitotic Cells (%) [1]: 34% and 58%; Population Normal (%) [1]: 94% and 96%; Population Pyknosed Nuclei (%) [1]: 16% and 19%; Population Tubulin-Different-Phenotype (%) [1]: 17% and 19%; Total Cell Count [1]: 167 and 151; Population Apoptotic (%) [2]: 39% and 43%; Population Fragmented Nuclei (%) [2]: 34% and 32%; Population Healthy Nuclei (%) [2]: 39% and 32%; Population Hoechst High Intensity Objects (%) [2]: 1%; Population Membrane Permeable-Phenotype (%) [2]: 6% and 8%; Population Mitochondria Different-Phenotype (%) [2]: 13% and 19%; Population Mitotic Cells (%) [2]: 60% and 56%; Population Normal (%) [2]: 98%; Population Pyknosed Nuclei (%) [2]: 25% and 34%; Population Tubulin-Different-Phenotype (%) [2]: 44% and 52%; Total Cell Count [2]: 111 and 142; Population Apoptotic (%) [3]: 70% and 60%; Population Fragmented Nuclei (%) [3]: 19% and 21%; Population Healthy Nuclei (%) [3]: 63% and 58%; Population Hoechst High Intensity Objects (%) [3]: 1% and 3%; Population Membrane Permeable-Phenotype (%) [3]: 0% and 1%; Population Mitochondria Different-Phenotype (%) [3]: 9% and 13%; Population Mitotic Cells (%) [3]: 29% and 40%; Population Normal (%) [3]: 98% and 96%; Population Pyknosed Nuclei (%) [3]: 16% and 20%; Population Tubulin-Different-Phenotype (%) [3]: 12% and 24%; Total Cell Count [3]: 164 and 155; Population Apoptotic (%) [4]: 30% and 62%; Population Fragmented Nuclei (%) [4]: 36% and 27%; Population Healthy Nuclei (%) [4]: 45% and 43%; Population Hoechst High Intensity Objects (%) [4]: 2% and 4%; Population Membrane Permeable-Phenotype (%) [4]: 6% and 11%; Population Mitochondria Different-Phenotype (%) [4]: 10% and 19%; Population Mitotic Cells (%) [4]: 70% and 37%; Population Normal (%) [4]: 97%; Population Pyknosed Nuclei (%) [4]: 18% and 29%; Population Tubulin-Different-Phenotype (%) [4]: 40% and 48%; Total Cell Count [4]: 114 and 125; Population Apoptotic (%) [5]: 76% and 84%; Population Fragmented Nuclei (%) [5]: 31% and 28%; Population Healthy Nuclei (%) [5]: 50% and 53%; Population Hoechst High Intensity Objects (%) [5]: 4%; Population Membrane Permeable-Phenotype (%) [5]: 0%; Population Mitochondria Different-Phenotype (%) [5]: 16% and 18%; Population Mitotic Cells (%) [5]: 23% and 16%; Population Normal (%) [5]: 95%; Population Pyknosed Nuclei (%) [5]: 17%; Population Tubulin-Different-Phenotype (%) [5]: 20% and 23%; Total Cell Count [5]: 177 and 150; Population Apoptotic (%) [6]: 54% and 56%; Population Fragmented Nuclei (%) [6]: 48% and 41%; Population Healthy Nuclei (%) [6]: 42% and 47%; Population Hoechst High Intensity Objects (%) [6]: 0% and 1%; Population Membrane Permeable-Phenotype (%) [6]: 3% and 8%; Population Mitochondria Different-Phenotype (%) [6]: 9% and 14%; Population Mitotic Cells (%) [6]: 45% and 43%; Population Normal (%) [6]: 100% and 98%; Population Pyknosed Nuclei (%) [6]: 8% and 11%; Population Tubulin-Different-Phenotype (%) [6]: 40% and 54%; Total Cell Count [6]: 129 and 146

Which results are given for `O=C(O)c1cc2ccccc2c(Cc2c(O)c(C(=O)O)cc3ccccc23)c1O` [PAMOIC ACID]?
Population Apoptotic (%) [7]: 54%; Population Fragmented Nuclei (%) [7]: 10%; Population Healthy Nuclei (%) [7]: 81%; Population Hoechst High Intensity Objects (%) [7]: 2%; Population Membrane Permeable-Phenotype (%) [7]: 0%; Population Mitochondria Different-Phenotype (%) [7]: 2%; Population Mitotic Cells (%) [7]: 45%; Population Normal (%) [7]: 97%; Population Pyknosed Nuclei (%) [7]: 7%; Population Tubulin-Different-Phenotype (%) [7]: 20%; Total Cell Count [7]: 147; Population Apoptotic (%) [8]: 32%; Population Fragmented Nuclei (%) [8]: 23%; Population Healthy Nuclei (%) [8]: 56%; Population Hoechst High Intensity Objects (%) [8]: 6%; Population Membrane Permeable-Phenotype (%) [8]: 6%; Population Mitochondria Different-Phenotype (%) [8]: 8%; Population Mitotic Cells (%) [8]: 67%; Population Normal (%) [8]: 93%; Population Pyknosed Nuclei (%) [8]: 19%; Population Tubulin-Different-Phenotype (%) [8]: 34%; Total Cell Count [8]: 154; Population Apoptotic (%) [1]: 40%; Population Fragmented Nuclei (%) [1]: 7%; Population Healthy Nuclei (%) [1]: 80%; Population Hoechst High Intensity Objects (%) [1]: 4%; Population Membrane Permeable-Phenotype (%) [1]: 1%; Population Mitochondria Different-Phenotype (%) [1]: 5%; Population Mitotic Cells (%) [1]: 60%; Population Normal (%) [1]: 95%; Population Pyknosed Nuclei (%) [1]: 11%; Population Tubulin-Different-Phenotype (%) [1]: 23%; Total Cell Count [1]: 132; Population Apoptotic (%) [2]: 37%; Population Fragmented Nuclei (%) [2]: 24%; Population Healthy Nuclei (%) [2]: 51%; Population Membrane Permeable-Phenotype (%) [2]: 3%; Population Mitochondria Different-Phenotype (%) [2]: 3%; Population Mitotic Cells (%) [2]: 62%; Population Pyknosed Nuclei (%) [2]: 24%; Population Tubulin-Different-Phenotype (%) [2]: 51%; Total Cell Count [2]: 156; Population Apoptotic (%) [9]: 33%; Population Fragmented Nuclei (%) [9]: 10%; Population Healthy Nuclei (%) [9]: 86%; Population Hoechst High Intensity Objects (%) [9]: 3%; Population Membrane Permeable-Phenotype (%) [9]: 0%; Population Mitochondria Different-Phenotype (%) [9]: 2%; Population Mitotic Cells (%) [9]: 66%; Population Normal (%) [9]: 96%; Population Pyknosed Nuclei (%) [9]: 4%; Population Tubulin-Different-Phenotype (%) [9]: 17%; Total Cell Count [9]: 156; Population Apoptotic (%) [10]: 32%; Population Fragmented Nuclei (%) [10]: 23%; Population Healthy Nuclei (%) [10]: 58%; Population Hoechst High Intensity Objects (%) [10]: 6%; Population Membrane Permeable-Phenotype (%) [10]: 9%; Population Mitochondria Different-Phenotype (%) [10]: 11%; Population Mitotic Cells (%) [10]: 68%; Population Normal (%) [10]: 93%; Population Pyknosed Nuclei (%) [10]: 18%; Population Tubulin-Different-Phenotype (%) [10]: 39%; Total Cell Count [10]: 147; Population Apoptotic (%) [3]: 50%; Population Fragmented Nuclei (%) [3]: 8%; Population Healthy Nuclei (%) [3]: 77%; Population Hoechst High Intensity Objects (%) [3]: 2%; Population Membrane Permeable-Phenotype (%) [3]: 1%; Population Mitochondria Different-Phenotype (%) [3]: 1%; Population Mitotic Cells (%) [3]: 50%; Population Normal (%) [3]: 97%; Population Pyknosed Nuclei (%) [3]: 13%; Population Tubulin-Different-Phenotype (%) [3]: 20%; Total Cell Count [3]: 138; Population Apoptotic (%) [4]: 40%; Population Fragmented Nuclei (%) [4]: 34%; Population Healthy Nuclei (%) [4]: 52%; Population Hoechst High Intensity Objects (%) [4]: 5%; Population Membrane Permeable-Phenotype (%) [4]: 3%; Population Mitochondria Different-Phenotype (%) [4]: 5%; Population Mitotic Cells (%) [4]: 59%; Population Normal (%) [4]: 94%; Population Tubulin-Different-Phenotype (%) [4]: 39%; Total Cell Count [4]: 170; Population Apoptotic (%) [11]: 25%; Population Fragmented Nuclei (%) [11]: 12%; Population Healthy Nuclei (%) [11]: 79%; Population Hoechst High Intensity Objects (%) [11]: 4%; Population Membrane Permeable-Phenotype (%) [11]: 0%; Population Mitochondria Different-Phenotype (%) [11]: 2%; Population Mitotic Cells (%) [11]: 75%; Population Normal (%) [11]: 95%; Population Pyknosed Nuclei (%) [11]: 8%; Population Tubulin-Different-Phenotype (%) [11]: 23%; Total Cell Count [11]: 155; Population Apoptotic (%) [12]: 38%; Population Fragmented Nuclei (%) [12]: 23%; Population Healthy Nuclei (%) [12]: 58%; Population Hoechst High Intensity Objects (%) [12]: 3%; Population Membrane Permeable-Phenotype (%) [12]: 9%; Population Mitochondria Different-Phenotype (%) [12]: 8%; Population Mitotic Cells (%) [12]: 61%; Population Normal (%) [12]: 96%; Population Pyknosed Nuclei (%) [12]: 17%; Population Tubulin-Different-Phenotype (%) [12]: 44%; Total Cell Count [12]: 152; Population Apoptotic (%) [5]: 50%; Population Fragmented Nuclei (%) [5]: 19%; Population Healthy Nuclei (%) [5]: 72%; Population Hoechst High Intensity Objects (%) [5]: 5%; Population Membrane Permeable-Phenotype (%) [5]: 2%; Population Mitochondria Different-Phenotype (%) [5]: 5%; Population Mitotic Cells (%) [5]: 50%; Population Normal (%) [5]: 94%; Population Pyknosed Nuclei (%) [5]: 7%; Population Tubulin-Different-Phenotype (%) [5]: 29%; Total Cell Count [5]: 136; Population Apoptotic (%) [6]: 60%; Population Fragmented Nuclei (%) [6]: 32%; Population Healthy Nuclei (%) [6]: 60%; Population Hoechst High Intensity Objects (%) [6]: 3%; Population Membrane Permeable-Phenotype (%) [6]: 3%; Population Mitochondria Different-Phenotype (%) [6]: 1%; Population Mitotic Cells (%) [6]: 40%; Population Normal (%) [6]: 96%; Population Pyknosed Nuclei (%) [6]: 6%; Population Tubulin-Different-Phenotype (%) [6]: 28%; Total Cell Count [6]: 156
